Hits are enriched below; roughly 2% of the tested compounds scored in any of these assays.
STAT1 inh: STAT1 signaling inhibition; NIH 3T3 STAT1-luciferase reporter, IFN-gamma, luminescence; 0.35% of 200,000 active; inhibition, % at 5.5 µM;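 active = inhibition above a set limit, the mean inhibition across all tested compounds plus 3 SD, cut at about 34% in these data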;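 also: 0% = IFN-gamma with DMSO and 100% = IFN-gamma with 300 µM nifuroxazide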
STAT3 activator: increases IL-6 driven STAT3 reporter signal; U3A cells, IL-6 STAT3-luciferase reporter, luminescence; 100% = signal with IL-6 EC80 alone; activation (% of control), % at 5.6 µM; 0.91% of 190,000 active;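 active = activation above the screen-wide mean of compound activation plus 3 SD, cut at about 130% in these data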;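 also: 0% = background luminescence of wells with medium and substrate only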
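Test system: STAT3-luciferase reporter U3A cells; Detection: reporter luminescence signal; Times: 1 h compound pre-exposure, 6 h IL-6 stimulation, 37 °C; Benchmarks: IL-6-only high control; Also added: IL-6 stimulus at 33 ng/mL final.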
STAT3 blocker: reduces IL-6 driven STAT3 reporter signal. U3A cells, IL-6 STAT3-luciferase reporter, luminescence; host cell line lacks STAT1. inhibition, % at 5.5 µM. 0.89% of 190,000 active;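 active = inhibition above the mean inhibition across all screened compounds plus 3 SD, cut at about 44% in these data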;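 also: 0% = DMSO only wells and 100% = 100 µM nifuroxazide control wells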
HSP90 inh: inhibitors of HSP90 luciferase refolding in rabbit reticulocyte lysate | luciferase refolding luminescence, 3 h | inhibition, % at 5.6 µM | 0.91% of 290,000 active;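 active = inhibition above the screen-wide mean plus 3 SD, computed separately per campaign, cut at about 16% in these data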;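 also: 0% = DMSO wells and 100% = 60 µM geldanamycin wells; inhibitors lower the luminescence because luciferase stays unfolded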
* marks the source's active call; other numbers are inactive results.

What do the screens show for `COCCNC(=O)c1cc2c(-c3ccccc3F)nn(C)c2s1`?
STAT1 inh: -2; STAT3 activator: 91; STAT3 blocker: 15; HSP90 inh: 7

Results for Nc1cccc2nsnc12 ?
HSP90 inh: 0

Results for O=C(CC1NCCc2ccccc21)Nc1ccc(Cl)cc1 (configuration not stated) ?
STAT1 inh: 1; STAT3 activator: 133*; STAT3 blocker: -41; HSP90 inh: 0

How did CC(C)(C)c1cc(NS(=O)(=O)c2cccs2)no1 do in these assays?
HSP90 inh: 1

Results for Cc1n[nH]c(=S)n1/N=C/c1ccc(-c2ccccc2[N+](=O)[O-])o1 ?
STAT1 inh: -6; STAT3 activator: 107; STAT3 blocker: -8; HSP90 inh: 1

Results for COc1ccc(N=CC2=C(O)c3ccccc3C2=O)c(OC)c1 ?
STAT1 inh: 74*; STAT3 activator: 15; STAT3 blocker: 99*; HSP90 inh: 33*

What do the screens show for `N#CC(c1ccc(Cl)cc1)c1ccc2c(C(F)(F)F)cc(C(F)(F)F)nc2n1` (configuration not stated)?
STAT1 inh: 75*; STAT3 activator: 29; STAT3 blocker: 87*; HSP90 inh: 3

What do the screens show for `O=C1C(Cl)=C(NC(=O)c2ccccc2)C(=O)C(Cl)=C1NC(=O)c1ccccc1`?
HSP90 inh: 71*

Results for Cc1ccc(NCc2ccc(O)c3ncccc23)cc1 ?
STAT1 inh: -9; STAT3 activator: 100; STAT3 blocker: 2; HSP90 inh: -1

Results for CC1=CC(=O)c2ccccc2C1=O ?
STAT1 inh: -7; STAT3 activator: 118; STAT3 blocker: -18; HSP90 inh: 4

What do the screens show for `COc1ccc(C(=O)/C=C2\NCC3c4ccccc4CCN3C2=O)cc1` (configuration not stated)?
STAT1 inh: 0; STAT3 activator: 135*; STAT3 blocker: -38; HSP90 inh: 0

Results for CN(C)S(=O)(=O)Oc1ccsc1C(=O)Nc1cccc(Cl)c1 ?
STAT1 inh: 6; STAT3 activator: 103; STAT3 blocker: 2; HSP90 inh: 3

How did Cc1ccc(N=Nc2cc(C)ccc2O)c(C)c1 do in these assays?
HSP90 inh: 0

How did CCCCC(=O)NC(c1ccccc1)c1ccc2cccnc2c1O (configuration not stated) do in these assays?
HSP90 inh: 16

What do the screens show for `NC(=S)N/N=C\c1c(OCc2ccccc2Cl)ccc2ccccc12`?
STAT1 inh: -33; STAT3 activator: 88; STAT3 blocker: 19; HSP90 inh: 5

Results for CCOC(=O)c1c(NC(=O)CSc2c[nH]c3ccccc23)sc2c1CCC2 ?
STAT1 inh: 3; STAT3 activator: 107; STAT3 blocker: -8; HSP90 inh: -6

How did O=C(CN1CCc2ccccc21)NC(=O)NCc1ccco1 do in these assays?
STAT1 inh: 0; STAT3 activator: 135*; STAT3 blocker: -41; HSP90 inh: 1

How did CCCCN(C)S(=O)(=O)c1cc2c3c(c1)CCC(=O)N3CCC2 do in these assays?
HSP90 inh: 7

What do the screens show for `O=C1C(c2ccncc2)=C(O)c2ccccc21`?
STAT1 inh: -1; STAT3 activator: 81; STAT3 blocker: 27; HSP90 inh: 16*

How did Cc1cccc(/C=N/Nc2nncc3ccccc23)c1 do in these assays?
STAT1 inh: 52*; STAT3 activator: 32; STAT3 blocker: 84*; HSP90 inh: 9

What do the screens show for `Cn1nc(-c2ccccc2)c(C(=O)Nc2ccc(Cl)cc2)c1Cl`?
STAT1 inh: -10; STAT3 activator: 97; STAT3 blocker: 9; HSP90 inh: 4

How did COCCN(C(=O)c1ccccc1OC)c1nnc(C)s1 do in these assays?
STAT1 inh: 0; STAT3 activator: 134*; STAT3 blocker: -36; HSP90 inh: -5

How did CC(C)C(=O)Nc1cccc(-c2cn3ccccc3n2)c1 do in these assays?
STAT1 inh: -14; STAT3 activator: 102; STAT3 blocker: -3; HSP90 inh: 16*

Results for CC(=O)c1ccc(C(=O)N2CCc3c([nH]c4ccccc34)C2c2cccc(C)n2)s1 (configuration not stated) ?
HSP90 inh: -1

What do the screens show for `CCOc1ccc(NC(=O)CN(C)CC(=O)Nc2ccccc2SC)cc1OCC`?
STAT1 inh: -9; STAT3 activator: 112; STAT3 blocker: -14; HSP90 inh: 2
